# This excerpt belongs to a sample that is enriched for hits.
# ABCG2 inh – ABCG2 efflux pump inhibitors, primary screen, multiplex with ABCB1, IgMXP3 cells, flow cytometry; Broad substrate specificity ATP-binding cassette transporter ABCG2 (Homo sapiens), Q9UNQ0; JC-1 efflux; inhibition, % at 6.6 µM; 190,000 compounds, 0.1% hits; AID 1325, 2008;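 active means inhibition above 80%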;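 further: 0% = DMSO and 100% = nicardipine control wells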
#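 Test system: IgMXP3 (ABCG2) plus far-red-tagged CCRF-Adr (ABCB1) cells. Reagent: JC-1 dye as substrate. Timing: 10 min exposure at 25 °C with rotation, no wash. Measured by: flow cytometric JC-1 green MFI at 530 nm. Read-out: percent efflux inhibition, scaled nicardipine 100% to DMSO 0%. Control set: nicardipine and DMSO wells.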
# ROMK mod – ROMK potassium channel modulators, primary screen, cell-based, thallium flux, MLSMR library. ATP-sensitive inward rectifier potassium channel 1 (Homo sapiens), P48048. Tet-inducible ROMK, thallium flux fluorescence; actives lie on both sides. B-score at 10 µM. 130,000 compounds, 2% hits;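 active means signal ratio slope over the read window, or its plate-corrected B-score, at least 3 SD from the plate mean, either direction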;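 further: B-score of the F/F0 ratio slope over 7 to 12 s after thallium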
# Target sequence (P48048 whole entry, looked up): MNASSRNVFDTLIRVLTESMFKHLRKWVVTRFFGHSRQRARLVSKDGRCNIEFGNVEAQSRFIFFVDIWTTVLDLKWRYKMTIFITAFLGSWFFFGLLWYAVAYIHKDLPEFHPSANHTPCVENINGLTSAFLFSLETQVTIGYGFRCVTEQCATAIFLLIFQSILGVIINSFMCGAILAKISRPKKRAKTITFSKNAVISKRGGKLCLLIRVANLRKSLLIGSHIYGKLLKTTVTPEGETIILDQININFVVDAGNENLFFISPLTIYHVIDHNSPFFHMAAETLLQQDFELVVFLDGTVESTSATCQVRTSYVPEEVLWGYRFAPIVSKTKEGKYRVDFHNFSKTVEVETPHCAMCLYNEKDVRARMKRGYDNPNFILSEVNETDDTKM
# ABCB1 inh – ABCB1 efflux pump inhibitors, primary screen, cell-based, multiplex, flow cytometry, ABCG2 counter-screen. ATP-dependent translocase ABCB1 (Homo sapiens), P08183. CCRF-Adr cells, JC-1 efflux. inhibition, % at 6.6 µM. 190,000 compounds, 0.067% hits; in the data active means inhibition above about 40%;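 further: 0% = vehicle and 100% = reference inhibitor; higher value means more JC-1 retained so stronger ABCB1 efflux block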
# TRPML3 ag – human TRPML3 channel agonists, primary screen, cell-based, HEK293 TRPML3-YFP, Fluo-8 calcium fluorescence, 3 µM | Mucolipin-3 (Homo sapiens), Q8TDD5 | 100% = the carbachol control signal | activation, % at 3 µM | 220,000 compounds, 0.29% hits;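 active means activation above its plate's cutoff, the mean activation of the plate's test wells plus 3 SD, cut at about 12% in these data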;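 further: 0% = DMSO only wells and 100% = carbachol wells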
#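 Test system – HEK293 line with stable expression of human TRPML3-YFP channel · Control set – carbachol 87 µM final as high control (100%), DMSO as low control (0%) · Signal – Fluo-8 calcium dye fluorescence, ex 470-495, em 515-575 nm · Incubation – 1-h 37 °C dye load, 5-s basal, 120-s post-compound reads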
# Biofilm kill mix – clotrimazole potentiators killing C. albicans biofilm, primary screen, 4-compound mixtures; C. albicans biofilm persisters + clotrimazole, fluorescence viability; primary screen in compound mixtures of four per well; inhibition, % at 7.6 µM; 120,000 compounds, 0.02% hits; AID 1242, 2008;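 active means inhibition above 30.3% in the primary screen of four-compound pools, then above 30% when the compound was retested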;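 further: compounds exposed to preformed 24 h biofilms for 48 h; 0% = untreated biofilm control and 100% = clotrimazole plus chlorhexidine kill blank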
#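 Test system: C. albicans CAF4-2 wild-type biofilms; buffer or medium: RPMI/MOPS medium, pH 7.0; schedule: 24 h biofilm formation, then 48 h compound exposure, 37 °C; detection: Alamar Blue fluorescence; measure: percent inhibition of biofilm viability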
# TRPN1 ag – zebrafish TRPN1 channel agonists, primary screen, cell-based, HEK293, calcium fluorescence; HEK293 zebrafish TRPN1-YFP, Fluo-8 calcium fluorescence; 100% = response to 87 µM carbachol; activation, % at 3 µM; 220,000 compounds, 0.18% hits;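 active means activation above its plate's cutoff, the mean activation of test wells on that plate plus 3 SD, cut at about 19% in these data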;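 further: 0% = DMSO alone and 100% = 87 µM carbachol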
#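 Material: zebrafish TRPN1-YFP in HEK293 cells; Doses: single test compound dose, 3 µM nominal, 0.3% DMSO; Timing: dye loading 1 h at 37 °C, then 30 min room temperature; Technique: intracellular calcium fluorescence with Fluo-8; Benchmarks: high carbachol 87 µM, low DMSO alone.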
# An asterisk follows results filed as active; . = not tested or not shown.
SMILES,ABCG2 inh,ROMK mod,ABCB1 inh,TRPML3 ag,Biofilm kill mix,TRPN1 ag
CN1CCN(NC(=O)CSc2ccc(Cl)cc2Cl)CC1,1.1,0.00423,0.5,0.6,6.7,-0.8
Cc1cc(C(=O)OCc2nnc(-c3ccccc3)o2)c(C)n1-c1ccccc1,1.6,.,0.5,0.6,.,0.7
O=C(Nc1ccc(F)cc1)C1=CC(=O)N2CCN=C2S1,0.7,-0.59,0.2,-0.8,5.9,-0.4
CC(C(=O)Nc1ccc2c(c1)OCCO2)c1ccc([N+](=O)[O-])cc1 (centres undefined),7.3,.,1.1,13.5*,23.6,19.9*
COc1ccc(C(=O)NC(=S)NNC(=O)[C@H]2C[C@@H]2c2ccccc2)cc1OC,.,.,.,6.5,17.7,5.5
Cc1ccccc1Cc1c(C)nc2c(C(=O)N3CCN(Cc4ccc5c(c4)OCO5)CC3)cnn2c1C,.,-5.29*,.,-0.3,.,-0.3
CC1=NN(c2ccccc2)C(=O)/C1=C\c1c(C)[nH]n(-c2ccccc2)c1=O,43.7,-3.65*,-0.1,0.5,.,-0.5
COc1cc(OC)cc(C(=O)NC(=S)NNC(=O)[C@H]2C[C@@H]2c2ccccc2)c1,.,.,.,18.6*,15.2,33.8*
CCn1c(=S)[nH]c2c(c1=O)C(C)(C)Cc1ccccc1-2,17.2,4.05*,1.8,0.6,9.2,-0.8
Cc1ccc(S(=O)(=O)Nc2ccnc3ccccc23)cc1,-0.4,-1.85,0.0,-0.1,.,-1.1
CC1(C)CNc2cc(N)ccc2S1,-3.0,-0.476,-0.9,0.0,19.7,0.1
N#CC(C#N)=C(Nc1ccc(F)cc1)SCc1cccc(F)c1,11.4,-0.369,-0.2,20.8*,16.7,24.8*
c1ccc(C2=NN(c3ccccc3)CC2)cc1,.,.,.,0.2,18.3,-0.3
CCC(C)(C)c1ccc(OCCCC[n+]2ccc(C)cc2)c(C(C)(C)CC)c1,-2.1,-5.9*,1.0,0.1,11.8,-1.2
Cc1nc(S/C(=C/c2ccc(-c3cc(Cl)ccc3C)o2)C(=O)O)n[nH]1,.,.,.,0.1,-5.9,-0.3
O=C(/C=C/c1cccc([N+](=O)[O-])c1)n1cnc2ccccc21,10.4,-0.778,-0.5,1.6,2.7,0.9
O=C(O)c1cc(Cl)ccc1-c1ccc(/C=C/c2cc(C(F)(F)F)[nH]c(=O)n2)o1,1.6,.,0.8,13.0*,8.8,29.1*
C=CCN=C(NC#N)SC,.,.,.,0.6,16.6,0.6
CC1=NN(c2ccccc2)C(=O)/C1=C\c1cn(-c2ccccc2)nc1C,1.0,0.472,-0.1,1.0,4.4,0.9
CN1/C(=C\C(=O)CN2C(=O)NC3(CCCCCC3)C2=O)C(C)(C)c2ccccc21,-0.7,-2.82*,-1.9,1.6,.,9.0
O=C(NCCc1ccccc1)N1c2ccccc2Sc2ccccc21,2.1,1.81*,0.6,-1.3,.,-1.8
COC(=O)Cc1c(O)ccn(Cc2ccc(F)cc2)c1=O,4.2,1.04*,0.5,-0.1,.,-0.1
CC(Oc1ccccc1)C(=O)N1CCN=C1SCc1ccccc1 (centres undefined),11.8,.,2.4,0.4,3.1,0.8
S=c1[nH]cnc2scc(-c3ccccc3)c12,0.0,6.15*,-0.2,0.1,12.9,-0.6
CNC(=S)Nc1cccc(C(=O)OC)c1,.,.,.,2.5,14.2,0.5
COc1cc(OC)cc(C(=O)NCC(=O)OCc2nc3ccccc3s2)c1,4.2,0.0492,0.4,-0.4,10.4,-2.8
O=C(N/N=C/c1ccccn1)c1cccc(S(=O)(=O)N2CCCC2)c1,.,.,.,0.5,16.8,-0.1
CN(Cc1ccccc1)S(=O)(=O)c1cccc(C(=O)O)c1,5.6,1.29,1.2,0.8,10.8,-0.2
Cc1cc(C(=O)N/N=C/c2ccccc2Br)no1,33.9,3.09*,0.8,-0.1,.,1.1

# Screening data (PubChem BioAssay)
